Test results reported in the EternaBench riboswitch data.

System: MS2 coat protein
Assay: apparent Kd, MS2 coat protein; higher = weaker binding; RNA-MaP array; FMN 200 µM where present
Procedure, shortened: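 The apparent Kd comes from binding curves fitted cluster by cluster, filtered, and summarised as a median. Those curves followed SNAP-549-labelled MS2 coat protein from 0.7 or 1.5 nM, doubling to 3 µM, on Illumina sequencing-chip clusters where stalled E. coli RNA polymerase had transcribed the designs, without and then with constant ligand. The buffer was 100 mM Tris-HCl pH 7.5, 80 mM KCl, 4 mM MgCl2, BSA, DTT, yeast tRNA and Tween-20, and green signal was normalised to red-channel RNA signal and control-cluster median Fmax.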

[1] = designed as: OFF switch for flavin mononucleotide, no ligand
[2] = ligand present: flavin mononucleotide, designed as: OFF switch for flavin mononucleotide
[3] = designed as: ON switch for flavin mononucleotide, no ligand
[4] = ligand present: flavin mononucleotide, designed as: ON switch for flavin mononucleotide

Sequence	apparent Kd [1] [nM]	apparent Kd [2] [nM]	apparent Kd [3] [nM]	apparent Kd [4] [nM]
CCAUGGCAUGUAGGAUAUGUCUGACAAAGUCAGACAGAAGGACAUGAGGAUCACCCAUGUAAACCGAAAGGAACAUAGCCAUGG	6.54	7.3		
CCAUGGCAUGUAGGAUAUGUCUGACAAAGUCAGACAGAAGGACAUGAGGAUCACCCAUGUAAUGGAAAACCAAUAUAGCCAUGG	7.62	11.3		
CCAUGUUAGCAGGAUAUGCAAUAAAUCUUUUAAGCAGAAGGGCUUACAUGAGGAUCACCCAUGUAUAAUUUCAA	50.3	116		
CCAUUCAGAGGAUAUGCGCAUAGAUAAGACUUUGUUUCUUAACAUGAGGAUCACCCAUGUAGAAGGCUGUACCC	24.1	21		
CCCAAACUUGGGCUUGGUGGUGCAUAGGAUAUCCUUGAACAUGAGGAUCACCCAUGUGCAACUGUGGAGAAGGGUGCAGGGCCU			362	88.4
CCCAGAGCGUAAGGAUAUACAUGAGGAUCACCCAUGUCUACAAUAAUAGUACUAUAUGAAGUCGUGUAGAAGGUACGCGCAGGU	41.2	119		
CCCAUGUUAGGAUAUCGGCUCCGCCGUUCCACAUGGCGCUCCGAGAAGGAACAUGAGGAUCACCCAUGUAAAGA	39.1	140		
CCCGCGAUGUCAGGAUAUAGUCGGAGGUUCAGACUAGAAGGGACAUGAGGAUCACCCAUGUGCGUGAAAAUUUAAAACCUAGGU	51.5	191		
CCCGGGUUAGGAUAUUUGGGCCCGGGCGAACGCCCGGGCCCGGAGAAGGGACAUGAGGAUCACCCAUGUCCGGG	21.2	19.2		
CCCGUGUGAGGAUAUCGUUCGCUUGGCGUUUGUCGGGUGGGCGAGAAGGUACAUGAGGAUCACCCAUGUGCGGG	172	422		
CCCUAAUAUCGAGGAUAUGUCUAGACACAUGAGGAUCACCCAUGUAUGUGUAUAGAAGGCGAUAUUAACAGCAUGUUACAUCCC			46.2	21.7
CCCUAGGGAGGAUAUCCAAUAUAUGACAUGAGGAUCACCCAUGUUUCCACUCGUACCUCCGGAGAAGGCCCAUCCC	26.3	24.5		
CCGAAUAAGCAGGAUAUCGUAUCGGAAACGAUACGAGAAGGGCUAACAUGAGGAUCACCCAUGUUCCUUAACGG	22.1	23.5		
CCGAAUAUGCAGGAUAUCGUAUCGGAAACGAUACGAGAAGGGUAAACAUGAGGAUCACCCAUGUUCCUUAACGG	20.6	22.2		
CCGACCCAAGGAUAUUGUACUGCUGACAUGAGGAUCACCCAUGUAUGUUAACUCGGCCGACGAGAAGGUGGCGACA	26.8	23.9		
CCGAUACGAGGAUAUACAUGAGGAUCACCCAUGUAGUGGACCGAGCGUCGGUGUCUCAGUAGAAGGCGUUAAGA	16.2	17.3		
CCGCGCUGUCGAGAGGAUAUGCGGUGAUGGACAUGAGGAUCACCCAUGUUAGCGAUAGCAUUACUGUAGAAGGCUCUACGGCGGC			16.6	17.3
CCGCUGUUAGGAUAUCUGAAGCUUCAAUGGAAGUCUUCAUUGGAGAAGGGACAUGAGGAUCACCCAUGUAGGGA	192	253		
CCGGAAACGGGUAGCCUGACAUGAGGAUCACCCAUGUGAUCCUAGGAUAUGGAUCCUAAUUGGAUCCAGAAGGAGGUUGGCUAC			1280	368
CCGGAAACGGGUAGCUGACAUGAGGAUCACCCAUGUGUAUCACAGGAUAUGGAUCCUAAUUGGAUCCAGAAGGGUGUCAGCUAC			1130	105
CCGGAAAUAGAGGAUAUCGUAUCGGAUACGAUACGAGAAGGCUGUACAUGAGGAUCACCCAUGUGUCCUACCGG	11.2	21.6		
CCGGAAAUGGAGGAUAUCGUAUCGGAUACGAUACGAGAAGGCUAUACAUGAGGAUCACCCAUGUGUCCUACCGG	12.6	20.1		
CCGGAUACGGGUAGCCUGACAUGAGGAUCACCCAUGUAAUACGAGGAUAUGGAUCCUAAUUGGAUCCAGAAGGUGUCAGGCUAC			1310	734
